Numbering of substitutions follows the chain as printed. Where two headings read alike, the source gives them in different places. Marks after values point to notes of the source that are not given here.
Experiments:
[1] = biological target: T1, C13S CETP (Homo sapiens, UniProt P11597, C30S); assay: Transfer of CE from HDL to LDL, scintillation proximity assay, C13S mutant; assay type: biochemical
T1 sequence (P11597 18-493 C30S): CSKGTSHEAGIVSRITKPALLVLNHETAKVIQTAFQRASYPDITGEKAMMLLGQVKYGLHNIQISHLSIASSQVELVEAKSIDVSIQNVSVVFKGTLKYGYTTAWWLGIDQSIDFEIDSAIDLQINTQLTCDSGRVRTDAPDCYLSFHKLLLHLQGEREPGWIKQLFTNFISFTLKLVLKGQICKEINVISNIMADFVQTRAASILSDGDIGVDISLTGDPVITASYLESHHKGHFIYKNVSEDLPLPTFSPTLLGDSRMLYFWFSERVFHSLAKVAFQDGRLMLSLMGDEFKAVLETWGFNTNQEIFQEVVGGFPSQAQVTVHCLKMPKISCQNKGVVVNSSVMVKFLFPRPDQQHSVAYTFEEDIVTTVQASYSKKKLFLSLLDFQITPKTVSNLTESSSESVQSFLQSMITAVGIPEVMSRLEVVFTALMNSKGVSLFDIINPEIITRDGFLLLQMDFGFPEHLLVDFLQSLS

[2] = system: JHC-1; assay: Binding to antibody JHC-1
[3] = biological target: T2, CETP (Homo sapiens, UniProt P11597); assay type: binding; settings: 25 µM unlabeled compound, […] label
T2 sequence (P11597 18-493): T1 sequence (P11597 18-493 C30S) with S13C

[4] = assay type: in vivo, human; settings: healthy volunteers, single oral dose 600 mg dalcetrapib
[5] = biological target: T2, CETP; assay: Transfer of CE from HDL to LDL, scintillation proximity assay; assay type: biochemical
[6] = biological target: T2, CETP; assay type: binding; settings: 25 µM unlabeled compound, coincubation
[7] = biological target: T2, CETP; assay: SPR; assay type: binding; settings: 5 µM, 60 s, before and after dalcetrapib-thiol injections
[8] = system: Golden Syrian hamsters; assay: In vivo macrophage-to-feces RCT study; parameters: species or system Golden Syrian hamster; settings: dalcetrapib 100 mg/kg BID, torcetrapib 30 mg/kg QD, anacetrapib 30 mg/kg QD; for [3H]HDL / [3H]plasma: Day 3 after labeled macrophage injection; for [3H]HDL / [3H]plasma / Fecal [3H]total sterols / Fecal total radioactivity: mean ± SD; for Change in liver radioactivity compared with vehicle: day 10, data not shown; for Fecal [3H]total sterols: sum of [3H]neutral sterols and [3H]bile acids; for Fecal [3H]total sterols / Fecal total radioactivity: day 0-10; for Fecal total radioactivity: whole fecal homogenates
[9] = biological target: T3, PLTP (Homo sapiens, UniProt P55058); settings: concentrations up to 30 µM; cited from earlier work
[10] = cited from earlier work
[11] = biological target: T2, CETP; assay: CETP ELISA with different capture antibodies, in vitro addition to human plasma; settings: 0.01-10 µM
Outline: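 Test compound dilution series (0.01–10 µM) made in this plasma, held 3 h at 37°C, then assayed by JHC-1-capture/6/6-HRP and 6/2-capture/6/17-HRP ELISAs. Duplicates per donor (n = 14); mean with SD.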

[12] = biological target: T3, PLTP; assay: PLTP activity; assay type: biochemical; settings: concentrations up to 30 µM; data not shown
[13] = biological target: T2, CETP; assay: CETP ELISA on plasma of healthy subjects after single oral 600 mg dalcetrapib; assay type: in vivo; settings: 22 healthy volunteers
[14] = system: CETP-induced pre-β-HDL formation; assay: Quantification of pre-β-HDL by ELISA in incubated human plasma; assay type: biochemical; settings: endogenous CETP only, 21 h at 37°C
Outline: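 Human plasma with endogenous CETP at 1.25 μg/ml, no rhCETP added, incubated 21 h at 37°C with or without test compound (0.1, 1, 3, 10 µM). Pre-β-HDL quantified by a pre-β1-selective ELISA. Dose effects assessed by ANCOVA with nested factor.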

[15] = read-out: IC50 for transfer of CE from HDL to LDL by C13S CETP mutant, mean ± SEM, CETP 0.5 µg/ml, 3 h at 37°C
[16] = read-out: IC50 for transfer of CE from HDL to LDL by rhCETP, mean ± SEM, CETP 0.5 µg/ml, 3 h at 37°C
[17] = human plasma of seven donors, 3 h at 37°C

T3 sequence (P55058 18-493, species assumed): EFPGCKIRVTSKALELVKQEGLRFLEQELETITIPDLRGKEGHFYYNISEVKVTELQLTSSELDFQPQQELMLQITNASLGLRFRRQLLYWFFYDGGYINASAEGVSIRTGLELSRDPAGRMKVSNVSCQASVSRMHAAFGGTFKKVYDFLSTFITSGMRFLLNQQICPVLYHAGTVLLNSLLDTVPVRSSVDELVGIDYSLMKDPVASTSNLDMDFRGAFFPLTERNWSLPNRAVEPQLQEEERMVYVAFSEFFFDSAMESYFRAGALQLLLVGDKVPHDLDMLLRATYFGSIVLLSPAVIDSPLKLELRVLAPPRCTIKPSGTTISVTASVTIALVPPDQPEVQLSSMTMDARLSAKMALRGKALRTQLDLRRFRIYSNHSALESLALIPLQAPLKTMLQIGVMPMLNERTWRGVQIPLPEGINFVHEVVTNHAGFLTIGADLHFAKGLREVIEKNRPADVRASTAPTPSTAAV

| IC50 [1, 15] [µM] | IC50 [5, 16] [nM] | Effect on binding of [14C]torcetrapib to immobilized rhCETP [6] | Decrease in amount of [14C]torcetrapib bound to immobilized rhCETP [6] [%] | Change in CETP epitope detection, ELISA with capture antibody 6/2 [11, 17] | SMILES | Displacement of [14C]dalcetrapib-thiol bound to rhCETP ([3]; with 5 mM TCEP) | [3H]HDL [8] | [3H]plasma [8] [kBq/ml] | Change in liver radioactivity compared with vehicle [8] [%] | Fecal [3H]total sterols [8] | Fecal total radioactivity [8] | further results |
| --- | --- | --- | --- | --- | --- | --- | --- | --- | --- | --- | --- | --- |
| > 100 | 23.7 ± 1.9 | only marginally decreased | – | – | CCC(CC)CC1(C(=O)Nc2ccccc2S)CCCCC1 [dalcetrapib-thiol] | did occur when TCEP was present | – | – | – | – | – | Binding to JHC-1 [2]: did not bind; Displacement of [14C]dalcetrapib-thiol bound to rhCETP ([3]; absence of TCEP, data not shown): not observed; Maximum plasma dalcetrapib-thiol level [4]: 628.7 ng/mL; Time of maximum plasma dalcetrapib-thiol level [4]: 4 h; t1/2 ([4]; mean ± SD): 25.5 ± 3.9 h |
| > 100 | 35.2 ± 2.8 | unaffected | – | – | CCC(CC)CC1(C(=O)Nc2ccccc2SSc2ccccc2NC(=O)C2(CC(CC)CC)CCCCC2)CCCCC1 [dalcetrapib-disulfide] | – | – | – | – | – | – | – |
| – | – | – | 82 | no change in epitope detection | CCOC(=O)N1c2ccc(C(F)(F)F)cc2[C@@H](N(Cc2cc(C(F)(F)F)cc(C(F)(F)F)c2)C(=O)OC)C[C@H]1CC [torcetrapib] | neither torcetrapib nor anacetrapib affected | 0.32 ± 0.07^c kBq/ml | 0.77 ± 0.11 | −28.1 | 11.5 ± 0.5^b % of injected | 16.5 ± 0.5^c % of injected | Binding to rhCETP following saturation of the dalcetrapib binding site (SPR) [7]: remained unchanged; Effect on PLTP activity [9]: neither inhibit nor increase PLTP activity; Fecal sterol excretion in clinical studies [10]: not associated with an increase in fecal sterol excretion; Change in CETP epitope detection, ELISA with capture antibody JHC-1 [11, 17]: did not change epitope detection |
| – | – | – | 60 | – | COc1cc(F)c(C(C)C)cc1-c1ccc(C(F)(F)F)cc1CN1C(=O)O[C@H](c2cc(C(F)(F)F)cc(C(F)(F)F)c2)[C@@H]1C [anacetrapib] | neither torcetrapib nor anacetrapib affected | 0.34 ± 0.07^c kBq/ml | 0.79 ± 0.11 | −9.2 | 9.7 ± 0.9 % of injected | 13.2 ± 1.5 % of injected | Raise of plasma HDL-C in humans [10]: up to 130% |
| – | – | unaffected | – | no change in epitope detection | CCC(CC)CC1(C(=O)Nc2ccccc2SC(=O)C(C)C)CCCCC1 [dalcetrapib] | displaced | 0.28 ± 0.04^c kBq/ml | 0.74 ± 0.05 | −42.2 | 12.5 ± 0.5^b % of injected | 17.5 ± 0.5^c % of injected | IC50 [1]: > 100 µM; Effect on PLTP activity [12]: neither inhibit nor increase PLTP activity; Change in CETP detection with 6/2 as capture antibody [13]: no change was detected; Decrease in CETP detection by the JHC-1-based ELISA ([13]; P < 0.001): 30%; IC50 [5]: 205 ± 96.3 nM; Increase in pre-β-HDL ([14]; 1 µM, NS): 4%; Increase in pre-β-HDL ([14]; 3 µM, P < 0.05): 13%; Increase in pre-β-HDL ([14]; 10 µM, P < 0.01): 16%; Raise of HDL-C in humans ([10]; dose of 600 mg): up to 36%; Concentration at which maximum decrease in JHC-1 epitope detection is reached ([11]; human plasma in vitro): 0.5 µM; Concentration from which CETP detection by JHC-1 is decreased ([11]; human plasma in vitro): ≥ 0.1 µM |
